In brackets after ≈: the same amount, converted by molar mass.
Tests used:
[1] = molecular target: Cell division cycle 7-related protein kinase (Homo sapiens, UniProt O00311); experiment: Inhibition of human Cdc7 assessed as inhibition of rate of phosphorylation of Mcm2 protein
[2] = test system: A2780; experiment: Antiproliferative activity against human A2780 cells after 72 hrs by luciferase based assay; assay type: functional, cell-based
[3] = molecular target: Cyclin-dependent kinase 9 (Homo sapiens, UniProt P50750); experiment: Inhibition of CDK9
Chain of Cyclin-dependent kinase 9 (P50750 whole entry): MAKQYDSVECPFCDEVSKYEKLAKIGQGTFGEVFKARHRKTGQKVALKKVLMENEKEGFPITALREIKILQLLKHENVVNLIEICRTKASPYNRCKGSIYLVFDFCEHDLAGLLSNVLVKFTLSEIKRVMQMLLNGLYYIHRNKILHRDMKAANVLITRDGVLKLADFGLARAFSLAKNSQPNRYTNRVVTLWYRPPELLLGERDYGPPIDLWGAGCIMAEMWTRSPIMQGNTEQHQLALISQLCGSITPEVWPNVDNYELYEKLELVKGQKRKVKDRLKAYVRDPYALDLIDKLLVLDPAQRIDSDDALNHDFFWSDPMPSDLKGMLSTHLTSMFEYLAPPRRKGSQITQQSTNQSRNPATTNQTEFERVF

[4] = test system: Hepatocyte; experiment: Metabolic stability in rat hepatocytes assessed as intrinsic clearance at 1 uM; assay type: cell-based; settings: Liver
[5] = Solubility in pH 7.0 buffer
[6] = Metabolic stability in human hepatocytes expressing CYP3A4 assessed as drug remaining after 1 hr; assay type: ADME, cell-based, Hepatocyte; settings: read-out: Stability
[7] = Cmax in nu/nu mouse at 10 mg/kg, iv administered as single dose; assay type: ADME, organism-based; set-up: dose 10 mg/kg, route intravenous; settings: in vivo
Procedure, shortened: (§1)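 Single iv or oral dose in 5% dextrose to overnight-fasted animals. Nu/Nu mice: males, 3 per route, saphenous bleeds to 24 h. Han-Wistar rats: males, 3 per route, jugular bleeds to 24 h. Beagle dogs: 2 per sex, iv and po crossover 2 weeks apart, jugular bleeds to 48 h. Plasma by LC/MS/MS; noncompartmental parameters, AUC by linear trapezoid with extrapolation.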

[8] = AUC (0 to infinity) in nu/nu mouse at 10 mg/kg, iv administered as single dose; assay type: ADME, organism-based; set-up: dose 10 mg/kg, route intravenous, time infinity; settings: plasma; procedure, shortened: as §1
[9] = Clearance in nu/nu mouse at 10 mg/kg, iv administered as single dose; assay type: ADME, organism-based; set-up: dose 10 mg/kg, route intravenous; settings: in vivo; procedure, shortened: as §1
[10] = Volume of distribution at steady state in nu/nu mouse at 10 mg/kg, iv administered as single dose; assay type: ADME, organism-based; set-up: dose 10 mg/kg, route intravenous; settings: in vivo, read-out: Vdss
Procedure, shortened: (§2)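 Overnight-fasted male Nu/Nu mice got a single 10 mg/kg dose in 5% dextrose, iv or po, three mice per route. Saphenous blood was drawn at 0.083 (iv) or 0.25 (po), 0.5, 1, 6 and 24 h. Plasma was assayed by LC/MS/MS and analysed noncompartmentally. Tmax is the observed peak time, Vss = CL·MRT, and F is the ratio of dose-normalized AUC∞ po/iv.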

[11] = Half life in nu/nu mouse at 10 mg/kg, iv administered as single dose; assay type: ADME, organism-based; set-up: dose 10 mg/kg, route intravenous; settings: in vivo; procedure, shortened: as §1
[12] = Cmax in nu/nu mouse at 10 mg/kg, po administered as single dose; assay type: ADME, organism-based; set-up: dose 10 mg/kg, route oral; settings: in vivo; procedure, shortened: as §1
[13] = Tmax in nu/nu mouse at 10 mg/kg, po administered as single dose; assay type: ADME, organism-based; set-up: dose 10 mg/kg, route oral; settings: in vivo; procedure, shortened: as §2
[14] = AUC (0 to infinity) in nu/nu mouse at 10 mg/kg, po administered as single dose; assay type: ADME, organism-based; set-up: time infinity, dose 10 mg/kg, route oral; settings: plasma; procedure, shortened: as §1
[15] = Half life in nu/nu mouse at 10 mg/kg, po administered as single dose; assay type: ADME, organism-based; set-up: dose 10 mg/kg, route oral; settings: in vivo; procedure, shortened: as §1
[16] = Oral bioavailability in nu/nu mouse at 10 mg/kg administered as single dose; assay type: ADME, organism-based; settings: in vivo; procedure, shortened: as §2

Chain of Cell division cycle 7-related protein kinase (O00311 whole entry): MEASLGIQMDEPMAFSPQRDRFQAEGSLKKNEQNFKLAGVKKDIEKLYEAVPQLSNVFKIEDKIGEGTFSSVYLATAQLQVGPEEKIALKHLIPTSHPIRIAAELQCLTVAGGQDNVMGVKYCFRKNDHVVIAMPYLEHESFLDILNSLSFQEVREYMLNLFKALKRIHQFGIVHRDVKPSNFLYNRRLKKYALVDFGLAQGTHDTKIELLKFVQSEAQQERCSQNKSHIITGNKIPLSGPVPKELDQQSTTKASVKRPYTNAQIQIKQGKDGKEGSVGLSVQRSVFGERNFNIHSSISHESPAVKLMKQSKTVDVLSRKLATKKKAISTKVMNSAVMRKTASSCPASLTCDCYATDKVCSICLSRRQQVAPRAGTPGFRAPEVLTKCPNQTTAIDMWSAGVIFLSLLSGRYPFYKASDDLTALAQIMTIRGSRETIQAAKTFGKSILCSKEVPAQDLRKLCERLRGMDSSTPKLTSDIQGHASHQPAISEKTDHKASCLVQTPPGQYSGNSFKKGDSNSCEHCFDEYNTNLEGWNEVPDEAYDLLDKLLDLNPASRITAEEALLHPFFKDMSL

Structure (SMILES)	IC50 [1] [nM]	IC50 ([2]; Homo sapiens, A2780, 72 h) [nM]	further results
CCC1CNC(=O)c2cc(-c3ccncc3)[nH]c21 (configuration not stated)	2	300	–
CC1(C)Cc2[nH]c(-c3ccncc3)cc2C(=O)N1	32	1200	–
O=C1NCC(c2ccccc2)c2[nH]c(-c3ccncc3)cc21 (configuration not stated)	20	4000	–
CC1Cc2[nH]c(-c3ccncc3)cc2C(=O)N1 (configuration not stated)	13	2400	–
Nc1nccc(-c2cc3c([nH]2)C(C2CCC2)CNC3=O)n1 (stereo in doubt; 88-1)	11	–	IC50 [3]: 83 nM; IC50 ([2]; a2780): 1300 nM
Nc1nccc(-c2cc3c([nH]2)C(CCOCc2ccccc2)CNC3=O)n1 (configuration not stated)	7	400	–
CC1(C)Cc2[nH]c(-c3ccnc(N)n3)cc2C(=O)N1	64	1800	–
Nc1nccc(-c2cc3c([nH]2)C(CCC(F)(F)F)CNC3=O)n1 (stereo in doubt; 93)	10	–	IC50 ([2]; a2780): 500 nM
Nc1nccc(-c2cc3c([nH]2)C(CCCOCc2ccccc2)CNC3=O)n1 (configuration not stated)	24	2000	–
Nc1nccc(-c2cc3c([nH]2)C(CCC(F)(F)F)CNC3=O)n1 (stereo in doubt; 93-2) [listing 1 of 2 here]	–	–	CL (mL.min-1.kg-1) [4]: 8.33
Nc1nccc(-c2cc3c([nH]2)[C@H](CCF)CNC3=O)n1	5	1000	IC50 [3]: 96 nM
CC1CNC(=O)c2cc(-c3ccnc(N)n3)[nH]c21 (configuration not stated)	6	700	–
CC1(C)CNC(=O)c2cc(-c3ccncc3)[nH]c21	–	200	–
Nc1nccc(-c2cc3c([nH]2)C(CCC(F)(F)F)CNC3=O)n1 (stereo in doubt; 93-2) [listing 2 of 2 here]	11	–	IC50 [3]: 395 nM; solubility [5]: 195 µM (≈ 63.4 µg/mL); remaining at 1 h [6]: 94%; Cmax [7]: 13.6 µM; AUC(0-inf) [8]: 5.3 µM·h; clearance [9]: 88.3 mL/min/kg; Vd [10]: 1.5 L/kg; half-life [11]: 54 min; Cmax [12]: 0.8 µM; Tmax [13]: 19.8 min; AUC(0-inf) [14]: 1.7 µM·h; half-life [15]: 102 min; bioavailability [16]: 31%; IC50 ([2]; a2780): 300 nM
Nc1nccc(-c2cc3c([nH]2)C(C2CCC2)CNC3=O)n1 (stereo in doubt; 88)	5	–	IC50 ([2]; a2780): 300 nM
O=C1N[C@@H](COCc2ccccc2)Cc2[nH]c(-c3ccncc3)cc21	44	4800	–
CC(C)C1CNC(=O)c2cc(-c3ccnc(N)n3)[nH]c21 (stereo in doubt; 87-2)	1	–	IC50 [3]: 73 nM; IC50 ([2]; a2780): 600 nM
Nc1nccc(-c2cc3c([nH]2)C(CCO)CNC3=O)n1 (configuration not stated)	4	1100	–
Nc1nccc(-c2cc3c([nH]2)CC(C2CC2)NC3=O)n1 (configuration not stated)	11	1100	–
CCC1(CC)CNC(=O)c2cc(-c3ccnc(N)n3)[nH]c21	5	200	–
CC(C)C1Cc2[nH]c(-c3ccncc3)cc2C(=O)N1 (configuration not stated)	6	900	–
CCC1CNC(=O)c2cc(-c3ccnc(N)n3)[nH]c21 (stereo in doubt; 86-1)	–	–	CL (mL.min-1.kg-1) [4]: 5
